From publication PMC5773287 (ACS nano, 2017)
Numbered stars: 1 amine (or outer) side, 2 acyl side, 3 side chain; on linkers, the order of the positions; unused ones are H or OH. Peptide text beside a SMILES is read from it. * marks the point of attachment. X1 = Nc1nc2[nH]cc(CCc3ccc(C(=O)*)cc3)c2c(=O)[nH]1; γGlu = O=C(O)[C@H](CCC(=O)[*:2])N[*:1]

How the values were obtained:
[1] = test system: GL261 mouse glioma cell line; assay: Cytotoxicity assay against the mouse glioma cell line GL261
[2] = format: physicochemical; details: for hydrogel formation: 30 mM in 1× DPBS solution, overnight ageing, vial inversion; for self-assembled morphology (cryo-TEM): 1× DPBS, aged over 24 h at room temperature, PemFE 4 mM, C12FE 10 mM
Outline: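 Self-assembled nanostructures imaged by cryo-TEM after aging over 24 h at room temperature. For gelation, lyophilized test peptide powder was dissolved in 1× DPBS at a final 30 mM and sonicated 2 min to aid dissolution. Samples were aged overnight, and gel formation was recorded by photographing inverted vials.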

[3] = Cytotoxicity assay against the mouse glioma cell line GL261

Compound | IC50 ([1]; Mus musculus, GL261, read-out: IC50 (cytotoxicity)) [µM] | hydrogel formation [2] | self-assembled morphology (cryo-TEM) [2] | IC50 [3] [µM] | cell toxicity ([1]; GL261 cells, concentrations up to 100 μM)
Nc1nc2[nH]cc(CCc3ccc(C(=O)N[C@@H](CCC(=O)O)C(=O)O)cc3)c2c(=O)[nH]1 [Pem, Pemetrexed, reference compound] | 0.13 |  |  |  | 
Nc1nc2[nH]cc(CCc3ccc(C(=O)N[C@@H](CCC(=O)N[C@@H](Cc4ccccc4)C(=O)N[C@@H](Cc4ccccc4)C(=O)N[C@@H](CCC(=O)O)C(=O)N[C@@H](CCC(=O)O)C(=O)O)C(=O)O)cc3)c2c(=O)[nH]1 [PemFE] ({X1-γGlu}-FFEE-OH) |  | formation of self-supporting hydrogels | filamentous nanostructures | 2.29 | 
FFEE [C12FE] |  | formation of self-supporting hydrogels | filamentous nanostructures |  | did not show any significant cell toxicity
